Source: PubChem BioAssay (Broad Institute)
YB-1 expression: YB-1 expression inhibition; U2OS, qRT-PCR YB-1 vs CDIP delta delta Cp, 16 h; stronger effect = higher value; zero = DMSO, each unit about twofold; delta delta Cp (YB-1 minus CDIP) (test concentration not listed); 30,000 tested, 0.37% active; AID 434959;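 active means delta delta Cp rounded down to an integer at or above 3, about 3 SD of DMSO wells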;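 further: higher means less YB-1 transcript or more CDIP transcript relative to DMSO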
T cruzi intra: blocks T. cruzi growth inside host cells | intracellular Trypanosoma cruzi in host cells, plate reader | activity score (inhibition), % at 5.01 µM | 22,000 tested, 4.9% active | AID 651903; in the data active means activity score above about 55%; inconclusive means no clear call, values can overlap the other calls;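 further: parasites and compound incubated about four days before reading; 0% = median of neutral control wells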
INS-1E ATP HTS: INS-1E beta cell protection from cytokine death; INS-1E cytokine-induced death, ATP luminescence, 48 h; normalised: neutral wells 0, positive control 100; protection from cytokine-induced ATP loss, % at 10 µM; 20,000 tested, 0.1% active; AID 488910;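 active means mean replicate protection from cytokine-induced ATP loss at least 50% and at least 75% of replicates each reaching 50%; inconclusive means meets only one of the two criteria, mean or replicate share; inactive means fails both the mean and replicate share criteria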
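assay system = INS-1E rat insulinoma cells | amount = 8000 cells per well | medium = phenol-red-free RPMI with 5% fetal bovine serum | doses = one compound concentration, pin transfer | timing = 48 h cytokine plus compound treatment, 10 min reagent incubation | also added = IL-1β, TNF-α and IFN-γ cytokine mix | signal = CellTiter-Glo luminescence measuring cellular ATP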
Active calls of the source: *; u = inconclusive; x = no result given. The entries come from a sample that favours hits as a whole.

SMILES	YB-1 expression	T cruzi intra	INS-1E ATP HTS
C[C@@H]1CCCCO[C@H](CN(C)S(=O)(=O)c2ccccc2)[C@@H](C)CN([C@H](C)CO)C(=O)c2cc(NC(=O)Nc3ccc(C(F)(F)F)cc3)ccc2O1	0.063	64*	-18
O=c1cc(CSc2ccc(Cl)cc2)c2ccc(O)cc2o1	-0.11	x	x
CNC(=O)Nc1nc2cccnc2s1	-0.31	x	x
C[C@H]1CN([C@@H](C)CO)C(=O)c2cc(NS(=O)(=O)c3ccc(Cl)cc3)ccc2O[C@@H]1CN(C)Cc1ccc(C(F)(F)F)cc1	0.23	58*	-23
C[C@@H]1CN([C@@H](C)CO)C(=O)c2cc(NC(=O)Nc3ccc(C(F)(F)F)cc3)ccc2O[C@H]1CN(C)CC1CCCCC1	-0.028	40	-22
CC(=O)NC1=NC(=O)/C(=C\c2cccs2)N1C	-0.16	x	x
C[C@H]1CN([C@@H](C)CO)C(=O)c2cc(NC(=O)Nc3ccc(C(F)(F)F)cc3)ccc2O[C@@H]1CN(C)C(=O)Nc1ccc(F)cc1	0.073	-3	2
C[C@H](CO)N1C[C@H](C)[C@H](CN(C)S(=O)(=O)c2ccc(F)cc2)Oc2ncc(C#Cc3ccccc3)cc2C1=O	-0.22	62*	x
C[C@@H]1CN([C@H](C)CO)C(=O)Cc2cc(NC(=O)Nc3ccc(F)cc3)ccc2O[C@@H]1CN(C)Cc1ccc(Oc2ccccc2)cc1	-0.32	71*	-53
C[C@H](CO)N1C[C@H](C)[C@H](CN(C)S(C)(=O)=O)Oc2ncc(C#Cc3ccc(F)cc3)cc2C1=O	0.38	10	x
Cc1ccccc1NC(=O)CCC(=O)OC1CCC(C(C)(C)C)CC1 (centres undefined)	-0.3	x	x
COc1ccc(S(=O)(=O)Nc2ccc3c(c2)CC(=O)N([C@H](C)CO)C[C@@H](C)[C@@H](CN(C)S(=O)(=O)c2ccc(C)cc2)O3)cc1	-0.17	61*	8
C[C@@H]1CN([C@@H](C)CO)C(=O)Cc2cc(NC(=O)Cc3ccccc3)ccc2O[C@@H]1CN(C)Cc1ccc(C(=O)Nc2ccccc2N)cc1	-0.0032	77*	-14
C[C@@H]1CN([C@@H](C)CO)C(=O)c2cccc(NC(=O)c3ccncc3)c2O[C@@H]1CN(C)Cc1ccc2c(c1)OCO2	0.13	-1	3
Cc1ccc(S(=O)(=O)N(C)C[C@H]2Oc3ccc(NS(=O)(=O)c4ccccc4)cc3C(=O)N([C@@H](C)CO)C[C@@H]2C)cc1	-0.092	6	-5
O=C(CSc1nnc(COc2ccccc2)o1)Nc1ccccc1	0.16	x	x
O=C(CCCCC(=O)N/N=C\c1ccc2c(c1)Cc1ccccc1-2)NO	0.32	17	94*
CCCCc1ccc(NC(=O)N=S2CCN(C(=O)c3ccc(Cl)cc3)CC2)cc1	-0.28	x	x
Cc1ccc(S(=O)(=O)N=S(Cc2ccccc2)Cc2ccccc2)cc1	-0.078	x	x
Cc1ccc(S(=O)(=O)N(C)C[C@@H]2Oc3ccc(NC(=O)Nc4ccc(C(F)(F)F)cc4)cc3CC(=O)N([C@H](C)CO)C[C@@H]2C)cc1	0.55	u	-32
O=C(NCc1ccccn1)c1cccnc1SCCS(=O)(=O)c1ccc(C(F)(F)F)cn1	0.03	x	x
C/S(=N\S(=O)(=O)c1ccc(Cl)cc1)c1ccccc1 (centres undefined)	-0.061	x	x
C[C@H](CO)N1C[C@H](C)[C@@H](CN(C)S(=O)(=O)c2ccc(Oc3ccccc3)cc2)OCc2cnnn2CCCC1=O	-0.25	73*	x
N#CC(=S)Nc1ccc(F)cc1	0.33	x	x
COc1ccc(S(=O)(=O)Nc2ccc3c(c2)C(=O)N([C@H](C)CO)C[C@H](C)[C@@H](CN(C)C(=O)Nc2ccc(C(F)(F)F)cc2)OCCCC[C@@H](C)O3)cc1	-0.65	37	-7
SMILES	YB-1 expression	T cruzi intra	INS-1E ATP HTS
C[C@@H]1CN([C@@H](C)CO)C(=O)c2cc(NS(=O)(=O)c3ccccc3)ccc2O[C@@H]1CN(C)Cc1ccc(C(F)(F)F)cc1	-0.44	5	-7
S=c1[nH]n(-c2ccc(Cl)cc2)c(=S)s1	5*	x	x
O=C(c1ccccc1)N1CN(C2CCCCC2)Cc2c1sc1c2CCCC1	-0.25	x	x
C[C@H](CO)N1C[C@H](C)[C@@H](CN(C)Cc2ccc(Cl)c(Cl)c2)Oc2ccc(NC(=O)Cc3cn(C)c4ccccc34)cc2C1=O	0.098	-4	-9
C[C@@H]1CN([C@H](C)CO)C(=O)Cc2cc(NC(=O)Nc3ccc(C(F)(F)F)cc3)ccc2O[C@@H]1CN(C)S(=O)(=O)c1ccc(Cl)cc1	0.12	58*	6
C[C@@H]1CN([C@@H](C)CO)C(=O)Cc2cc(NS(=O)(=O)c3ccccc3)ccc2O[C@@H]1CN(C)Cc1ccc(-c2ccccc2)cc1	-0.14	58*	-27
C[C@@H]1CN([C@@H](C)CO)C(=O)c2cccc(NC(=O)c3ccncc3)c2O[C@H]1CN(C)Cc1ccc(Oc2ccccc2)cc1	0.62	80*	-7
C[C@H](CO)N1C[C@H](C)[C@H](CN(C)Cc2ccc3c(c2)OCO3)Oc2ccc(NC(=O)NC3CCCCC3)cc2C1=O	-0.29	56*	x
C[C@H](CO)N1C[C@H](C)[C@H](CN(C)Cc2cccc(C(F)(F)F)c2)Oc2ncc(C#Cc3ccccc3)cc2C1=O	0.42	84*	x
CCn1c(Cn2nnc3ccccc32)nnc1SCC(=O)c1ccc(Br)cc1	0.087	x	x
COc1cc(/C=C/C(=O)OC2C(COC(=O)c3cc(OC)c(OC)c(OC)c3)OC(OC3(CO)OC(CO)C(O)C3O)C(O)C2O)cc(OC)c1OC (centres undefined)	1.2	x	x
CCn1c2ccccc2c2cc(CNCCc3ccc(Cl)cc3)ccc21	-0.24	x	x
C[C@H]1CN([C@@H](C)CO)C(=O)Cc2cc(NC(=O)Nc3cccc4ccccc34)ccc2O[C@@H]1CN(C)Cc1ccc(Oc2ccccc2)cc1	0.11	70*	-20
CCCCCCCCC#CC#C/C=C/CCCC(=O)O	0.44	x	x
Oc1ccc2ccccc2c1C1Nc2ccccc2-n2cccc21 (centres undefined)	-0.58	x	x
C[C@H]1CN([C@@H](C)CO)C(=O)Cc2cc(NS(=O)(=O)c3ccc(F)cc3)ccc2O[C@@H]1CN(C)Cc1ccc(Cl)c(Cl)c1	0.049	u	-24
C[C@@H]1CN([C@@H](C)CO)C(=O)c2cccc(NC(=O)c3ccncc3)c2O[C@H]1CN(C)C(=O)Nc1ccccc1	0.21	-3	9
C[C@H](CO)N1C[C@H](C)[C@H](CN(C)Cc2ccccc2)Oc2ncc(-c3cccc(C(F)(F)F)c3)cc2C1=O	0.14	u	x
CCCn1c(-c2ccc(F)cc2)n[nH]c1=O	0.063	x	x
